Series [1] is described as follows: Inhibition of Hedgehog signaling pathway in mouse NIH/3T3 cells assessed as reduction in Sonic hedgehog-induced Gli luciferase activity after 48 hrs by Dual-luciferase reporter gene assay. Type of series: cell-based. The following applies: NIH3T3, 48 h. The essentials:
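NIH3T3 cells stably carrying a Gli-luciferase reporter were grown in DMEM/10% FBS with 1 μg/mL puromycin. They were seeded at 2×10⁴ cells/well and cultured overnight at 37 °C, 5% CO₂. Compounds were added as 8-point serial dilutions (0.05–300 nM) in 0.5% FBS with 0.7 μg/mL Sonic Hh agonist, n = 4 wells, for 48 h. Controls were 0.1% DMSO with or without Shh. Read-out was the Firefly/Renilla luciferase ratio.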

A short description of series [2]: Clearance in Sprague-Dawley rat at 1 mg/kg, iv by LC/MS/MS analysis. The conditions noted are these: in vivo. Type of series: ADME, organism-based. The gist of the method:
(§1)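 Male SD rats (3; 180–240 g) received a single 1 mg/kg iv dose at a dosing volume of 5 mL/kg. Blood was sampled at 2, 5, 15 and 30 min and at 1, 2, 4, 6, 8, 10 and 24 h, then centrifuged for 5 min at 4 °C. Plasma underwent protein precipitation and LC/MS/MS in SRM mode with an internal standard. Parameters were derived by noncompartmental analysis.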

Series [3] can be described thus: Apparent volume of distribution in Sprague-Dawley rat at 1 mg/kg, iv by LC/MS/MS analysis. The conditions noted are these: in vivo, read-out: Vz. Type of series: ADME, organism-based. The gist of the method:
as §1

Series [4] in a line: Half life in Sprague-Dawley rat at 1 mg/kg, iv by LC/MS/MS analysis. The following applies: in vivo. Type of series: ADME, organism-based. The gist of the method:
as §1

The nature of series [5]: AUC in Sprague-Dawley rat at 1 mg/kg, iv by LC/MS/MS analysis. The format is ADME, organism-based. The following applies: in vivo. The gist of the method: as §1
Series [6] in a line: Cmax in Sprague-Dawley rat at 1 mg/kg, iv by LC/MS/MS analysis. The following applies: in vivo. Type of series: ADME, organism-based. The arrangement: dose 1 mg/kg, route intravenous. The gist of the method:
as §1

As usually defined, the IC50 is the midpoint of a concentration-inhibition curve. As a reminder, the clearance is the rate of elimination divided by the concentration. Usually half-life stands for how long it takes for the measured level to halve. Usually AUC stands for concentration integrated over time. Read a low AUC as low exposure. In general, Cmax refers to the peak of the concentration-time curve.

On to `CCc1cnc(Nc2ccc(C(=O)Nc3cc(CN4CCN(C)CC4)ccc3C)cc2)nc1-c1ccc(OC(F)(F)F)cc1`, for which the 50% inhibitory concentration (IC50) in series [1] is 2.21 nM.
The same measure, in the same setting: under `Cc1ccc(CN2CCCCC2)cc1NC(=O)c1ccc(Nc2ncc(C)c(-c3ccccc3)n2)cc1` stands 1.94 nM; under `Cc1ccc(CN2CCN(C)CC2)cc1NC(=O)c1ccc(Nc2ncc(C3CC3)c(-c3ccc(OC(F)(F)F)cc3)n2)cc1`, 1.54 nM.
In series [2], `Cc1ccc(OCCN2CCOCC2)cc1NC(=O)c1ccc(Nc2ncc(C)c(-c3ccccc3)n2)cc1` had a clearance of 21.5 mL/min/kg. For the same compound, in series [3], the Vd amounted to 2.75 L/kg. The compound also had a half-life in series [4] of 86.4 min. Further, the AUC in series [5] worked out at 787 ng·h/mL. This compound also came in with a Cmax in series [6] of 863 ng/mL. The 50% inhibitory concentration (IC50) in series [1] worked out at 4.28 nM.
`Cc1ccc(CN2CCN(C)CC2)cc1NC(=O)c1ccc(Nc2ncc(C)c(-c3ccccn3)n2)cc1`: the IC50 in series [1] turned out to be 7.37 nM.
Same read-out and setting: for `Cc1ccc(CN2CCCC2)cc1NC(=O)c1ccc(Nc2ncc(C)c(-n3ccnc3)n2)cc1` the value was 21.1 nM.
Take `Cc1ccc(CN2CCOCC2)cc1NC(=O)c1ccc(Nc2nccc(-c3cccnc3)n2)cc1`: in series [2], the clearance was 33.6 mL/min/kg. For the same compound, the Vd in series [3] came to 0.7 L/kg. Besides, the half-life in series [4] was 15 min. This compound displayed an AUC in series [5] of 521 ng·h/mL. This compound also returned a maximum concentration (Cmax) in series [6] of 2520 ng/mL. Further, in series [1], the half-inhibitory concentration (IC50) was determined as 29 nM.
With `Cc1ccc(OCCN(C)C)cc1NC(=O)c1ccc(Nc2ncc(C)c(-c3ccc(OC(F)(F)F)cc3)n2)cc1`, in series [1], the IC50 came to 1.07 nM.
On the same count and under the same terms, for `CCN(CC)CCCNC(=O)c1ccc(C)c(NC(=O)c2ccc(Nc3ncc(C)c(-c4ccc(OC(F)(F)F)cc4)n3)cc2)c1` the value was 0.62 nM.
The same measure, in the same setting: for `Cc1ccc(OCCN2CCOCC2)cc1NC(=O)c1ccc(Nc2ncc(C)c(-c3ccc(OC(F)(F)F)cc3)n2)cc1` the value was 2.45 nM.
On the same count and under the same terms, under `Cc1ccc(OCCCN2CCOCC2)cc1NC(=O)c1ccc(Nc2ncc(C)c(-c3ccc(OC(F)(F)F)cc3)n2)cc1` stands 2.14 nM.
Turning to `Cc1ccc(CN2CCOCC2)cc1NC(=O)c1ccc(Nc2ncc(C)c(-c3ccccn3)n2)cc1`, the clearance in series [2] was 12.3 mL/min/kg. Also, the Vd in series [3] turned out to be 0.888 L/kg. This compound also had a half-life in series [4] of 50.4 min. This compound also registered an AUC in series [5] of 1370 ng·h/mL. This compound also showed a Cmax in series [6] of 1540 ng/mL. Moreover, in series [1], the IC50 was found to be 1.89 nM.

The values are drawn from ChEMBL document CHEMBL4152368, “Novel 4-(2-pyrimidinylamino)benzamide derivatives as potent hedgehog signaling pathway inhibitors” (Bioorg Med Chem, 2018).
